Data reported in ChEMBL document CHEMBL1165947, “Synthesis and antitumor activity of 2,5-bis(3'-indolyl)-furans and 3,5-bis(3'-indolyl)-isoxazoles, nortopsentin analogues” (Bioorg Med Chem, 2010).
Converted amounts (≈) assume the structure as drawn.

Experiments:
UACC-62 = test: Growth inhibition of human UACC62 cells; format: functional
In short: (§1)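 Values come from the NCI in vitro disease-oriented human tumor cell screen. GI50 is the concentration giving 50% growth inhibition of tumor cells; pGI50 is its −log molar form.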

CCRF-CEM = test: Growth inhibition of human CCRF-CEM cells; format: functional
MDA-MB-231 = test: Growth inhibition of human MDA-MB-231 cells; format: functional; in short: as §1
HT-29 [1] = test: Cytotoxicity against human HT-29 cells after 4 days by modified propidium iodide staining-based fluorescence assay; format: functional, cell-based; settings: HT-29, 96 h
In short: (§2)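 Cells cultured in RPMI 1640 with 10% fetal calf serum and 0.1 mg/mL gentamicin at 37 °C, 5% CO2. Cells from exponential cultures were trypsinized and plated at 4.000-20.000 cells/well by line. After 24 h recovery, compounds were added at five log-spaced concentrations (highest 100 μg/mL) for 4 days. Proliferation was read as DNA content with aqueous propidium iodide (7 μg/ml), fluorescence ex 530/em 620 nm. Points were run in triplicate.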

OVCAR-5 = test: Growth inhibition of human OVCAR5 cells; format: functional; in short: as §1
NCI-H322M = test: Growth inhibition of human NCI-H322M cells; format: functional; in short: as §1
HCT-15 = test: Growth inhibition of human HCT15 cells; format: functional
[2] = Cytotoxicity against human LXFL 1121L cells after 4 days by modified propidium iodide staining-based fluorescence assay; format: functional, cell-based; settings: 96 h; in short: as §2
[3] = Cytotoxicity against human MAXF 401NL cells after 4 days by modified propidium iodide staining-based fluorescence assay; format: functional, cell-based; settings: 96 h; in short: as §2
SNB-75 = test: Growth inhibition of human SNB75 cells; format: functional; in short: as §1
MCF7 [4] = test: Cytotoxicity against human MCF7 cells after 4 days by modified propidium iodide staining-based fluorescence assay; format: functional, cell-based; settings: MCF7, 96 h; in short: as §2
[5] = Cytotoxicity against human LXFA 629L cells after 4 days by modified propidium iodide staining-based fluorescence assay; format: functional, cell-based; settings: 96 h; in short: as §2
CWR22R = test: Cytotoxicity against human 22Rv1 cells after 4 days by modified propidium iodide staining-based fluorescence assay; format: functional, cell-based; settings: 22Rv1, 96 h; in short: as §2
SF-295 = test: Growth inhibition of human SF295 cells; format: functional; in short: as §1
ACHN = test: Growth inhibition of human ACHN cells; format: functional
OVCAR-3 = test: Cytotoxicity against human OVCAR-3 cells after 4 days by modified propidium iodide staining-based fluorescence assay; format: functional, cell-based; settings: OVCAR-3, 96 h; in short: as §2
Malme-3M = test: Growth inhibition of human MALME-3M cells; format: functional; in short: as §1
RXF 393 = test: Growth inhibition of human RXF393 cells; format: functional; in short: as §1
[6] = Cytotoxicity against human GXF251L cells after 4 days by modified propidium iodide staining-based fluorescence assay; format: functional, cell-based; settings: GXF 251L, 96 h; in short: as §2
SK-MEL-2 = test: Growth inhibition of human SK-MEL-2 cells; format: functional; in short: as §1
[7] = Cytotoxicity against human BXF 1218L cells after 4 days by modified propidium iodide staining-based fluorescence assay; format: functional, cell-based; settings: 96 h; in short: as §2
[8] = Cytotoxicity against human 899L cells after 4 days by modified propidium iodide staining-based fluorescence assay; format: functional, cell-based; settings: 96 h; in short: as §2
SK-MEL-28 = test: Growth inhibition of human SK-MEL-28 cells; format: functional; in short: as §1
CAKI-1 = test: Growth inhibition of human Caki1 cells; format: functional
T47D = test: Growth inhibition of human T47D cells; format: functional; in short: as §1
HCT-116 = test: Cytotoxicity against human HCT116 cells after 4 days by modified propidium iodide staining-based fluorescence assay; format: functional, cell-based; settings: HCT-116, 96 h; in short: as §2
[9] = Cytotoxicity against human MEXF 276L cells after 4 days by modified propidium iodide staining-based fluorescence assay; format: functional, cell-based; settings: MEXF276L, 96 h; in short: as §2
SR = test: Growth inhibition of human SR cells; format: functional; in short: as §1
HOP-92 = test: Growth inhibition of human HOP92 cells; format: functional
DU-145 = test: Growth inhibition of human DU145 cells; format: functional
[10] = Cytotoxicity against human PC3M cells after 4 days by modified propidium iodide staining-based fluorescence assay; format: functional, cell-based; settings: PC-3M, 96 h; in short: as §2
MCF7 [11] = test: Growth inhibition of human MCF7 cells; format: functional; in short: as §1
COLO 205 = test: Growth inhibition of human COLO205 cells; format: functional
HT-29 [12] = test: Growth inhibition of human HT-29 cells; format: functional
SF-268 = test: Cytotoxicity against human SF268 cells after 4 days by modified propidium iodide staining-based fluorescence assay; format: functional, cell-based; settings: SF-268, 96 h; in short: as §2
K562 = test: Growth inhibition of human K562 cells; format: functional
[13] = Cytotoxicity against human MEXF 520L cells after 4 days by modified propidium iodide staining-based fluorescence assay; format: functional, cell-based; settings: 96 h; in short: as §2
UACC-257 = test: Growth inhibition of human UACC257 cells; format: functional; in short: as §1
A498 = test: Growth inhibition of human A498 cells; format: functional
KM12 = test: Growth inhibition of human KM12 cells; format: functional
UO-31 = test: Growth inhibition of human UO31 cells; format: functional; in short: as §1
M14 = test: Growth inhibition of human M14 cells; format: functional

COc1ccc2c(c1)c(-c1ccc(-c3cn(C)c4ccc(OC)cc34)o1)cn2C gave a GI50 (UACC-62) of 3.81 µM, a GI50 (CCRF-CEM) of 6.46 µM and a GI50 (MDA-MB-231) of 4.2 µM. The IC50 (HT-29 [1]) was > 100 mg/L, the GI50 (OVCAR-5) was 2.79 µM and the GI50 (NCI-H322M) was > 100 µM. For the same compound, the GI50 (HCT-15) was 4.22 µM, the IC50 [2] was 43.4 mg/L (≈ 112 µM) and the IC50 [3] was 8.1 mg/L (≈ 21 µM). For the same compound, the GI50 (SNB-75) was 13.6 µM, the IC50 (MCF7 [4]) was 6.2 mg/L (≈ 16 µM) and the IC50 [5] was 4.1 mg/L (≈ 10.6 µM). For the same compound, the IC50 (CWR22R) was 33.7 mg/L (≈ 87.2 µM), the GI50 (SF-295) was 13.4 µM and the GI50 (ACHN) was 3.74 µM. The IC50 (OVCAR-3) was 4.2 mg/L (≈ 10.9 µM), the GI50 (Malme-3M) was 52.8 µM and the GI50 (RXF 393) was 10.4 µM. It also gave an IC50 [6] of 3.8 mg/L (≈ 9.83 µM), a GI50 (SK-MEL-2) of 2.13 µM and an IC50 [7] of 15.7 mg/L (≈ 40.6 µM). The IC50 [8] was > 100 mg/L, the GI50 (SK-MEL-28) was 14 µM and the GI50 (CAKI-1) was 17.1 µM. For the same compound, the GI50 (T47D) was 2.72 µM, the IC50 (HCT-116) was 50.4 mg/L (≈ 130 µM) and the IC50 [9] was 3.8 mg/L (≈ 9.83 µM). For the same compound, the GI50 (SR) was 1.63 µM, the GI50 (HOP-92) was 1.03 µM and the GI50 (DU-145) was > 100 µM. It also gave an IC50 [10] of 4.1 mg/L (≈ 10.6 µM), a GI50 (MCF7 [11]) of 17.3 µM and a GI50 (COLO 205) of 5.13 µM. The GI50 (HT-29 [12]) was 22 µM, the IC50 (SF-268) was 35.1 mg/L (≈ 90.8 µM) and the GI50 (K562) was 2.86 µM. The IC50 [13] was 6.4 mg/L (≈ 16.6 µM), the GI50 (UACC-257) was 27 µM and the GI50 (A498) was > 100 µM. For the same compound, the GI50 (KM12) was 2.73 µM, the GI50 (UO-31) was 3.6 µM and the GI50 (M14) was 32.9 µM.
